Experiments:
MCF7 [1] = experiment: Effective concentration against human ER positive MCF-7 breast cancer cell line evaluated by luciferase assay; format: functional, cell-based
In short: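 ER-positive MCF-7 cells stably transfected with the ERE_wtc-luc reporter plasmid (MCF-7 2a). Cells were exposed to the compound over a concentration range. ER binding to the estrogen response element drives luciferase expression, which was measured to build concentration–activation curves relative to estradiol. EC50 was taken from these curves.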

[2] = target: Prostaglandin G/H synthase 1 (Ovis aries) (UniProt P05979); experiment: Inhibitory concentration against ovine cyclooxygenase-1 evaluated by enzyme linked immunosorbent assay
MCF7 [3] = experiment: Treatment upon control (T/C) against hormone dependent MCF-7 breast cancer cells at 10 uM concentration; details: Homo sapiens

| SMILES | IC50 [2] [µM] | EC50 (MCF7 [1]) [nM] | T/C at 10 µM (MCF7 [3]) [%] |
| --- | --- | --- | --- |
| CCc1c(-c2ccc(O)cc2)nc(-c2ccc(O)cc2)n1-c1ccc(O)cc1 | > 200 | 77 |  |
| Oc1ccc(-n2cc(-c3ccc(O)cc3Cl)nc2-c2ccc(O)cc2Cl)cc1 | 8.4 |  | 0 |
| C[C@]12CC[C@@H]3c4ccc(O)cc4CC[C@H]3[C@@H]1CC[C@@H]2O [ESTRADIOL] |  | 0.08 |  |

Further lines, with some results ahead:

| IC50 [2] [µM] | SMILES | EC50 (MCF7 [1]) [nM] | T/C at 10 µM (MCF7 [3]) [%] |
| --- | --- | --- | --- |
| 8.4 | Oc1ccc(-c2nc(-c3ccc(O)cc3Cl)cn2-c2ccc(O)cc2)cc1 |  | 50 |
| 12.2 | Oc1ccc(-c2cn(-c3ccc(O)cc3)c(-c3ccc(O)cc3)n2)cc1 |  |  |
